According to ChEMBL document CHEMBL4513216, “Probing the Open Global Health Chemical Diversity Library for Multistage-Active Starting Points for Next-Generation Antimalarials” (ACS Infect Dis, 2020):

test: Toxicity liver stage against HepG2, at 10uM; assay type: cell-based; set-up: test concentration 10 uM, cell line HepG2-A16-CD81EGFP; details: human, HepG2-A16-CD81EGFP cells; read-out: INHIBITION
How it was run: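 Uninfected HepG2-A16-CD81EGFP cells, 3 × 10^3 per well, 1536-well, plated on prespotted compound at 10 μM final, parasite-free screening media added to match infected plates; puromycin 10 μM positive, DMSO 0.5% negative; run in parallel with 48 h PbLuc assay at 37 °C, 5% CO2; viability by CellTiter-Glo luminescence, normalized to controls.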

| SMILES | cytotoxicity at 10 µM |
| --- | --- |
| COC(=O)c1cnn(-c2cc(Oc3cccc(C)c3)ncn2)c1N | 34.1% |
| COc1ccc(S(=O)(=O)NCCCc2nnc3nc(C)cc(C)n23)cc1 | 5.05% |
| COc1ccc2cc(NC(=O)CCNc3nc(C)cc(C)n3)cnc2c1 | -48.9% |
| Cc1cnc2c(c1NCc1ccc3c(c1)OCO3)c(=O)n(C)c(=O)n2C | 16.7% |
| CC(=O)Nc1cc(C2CC2)nn1-c1nc(C)c(C)c(=O)[nH]1 | -1.39% |
| O=C(C1CC1)N1CCC2(CC1)CNCc1ccccc12 | 1.79% |
| Cc1csc(CN2CC[C@H]3C[C@@H](c4nnc(C)[nH]4)O[C@@H]3C2)n1 | 1.56% |
| O=C1CO[C@@H]2CN(C3CCOCC3)C[C@H]2N1Cc1ccncc1 | -151% |
| CCC(CO)NCc1ccc(-c2ccccc2F)o1 (stereo not given) | -2.49% |
| CCOC(=O)CN1CCC2(CC1)CC(=O)c1ccc(OC)cc1O2 | 6.2% |
| CCS(=O)(=O)N1CCc2ccc(NC(=O)Nc3ccc(F)cc3F)cc21 | 51.2% |
| O=C(O)c1cccc2c(Br)cccc12 | 3.38% |
| CC(Cn1cc(Br)cn1)C(=O)Nc1ccc(C(N)=O)cc1 (stereo not given) | -0.609% |
| COc1c(Br)c(C(=O)NC2CCCC2)nn1C | 6.44% |
| CCN1CCCC1CNCc1cc2cc(OC)ccc2[nH]c1=O (stereo not given) | -10.2% |
| CNC(=O)c1cn[nH]c1C1(C)CCCN(Cc2ccccc2OC)C1 (stereo not given) | 0.353% |
| NC(=O)C1(c2cnccn2)CCCN1Cc1ccncc1 (stereo not given) | -0.446% |
| CC1CCCCN1c1nc2c(c(=O)[nH]1)CCN(Cc1ccccc1F)C2 (stereo not given) | -4.39% |
| COc1cc(OC)c(C2Nc3cc(Cl)ccc3C3=NCCN32)cc1OC (stereo not given) | -3.14% |
| CCc1nnc2n1CCN(c1nc(C)cc(N(C)C)n1)C2 | -5.89% |
| CC(O)c1cccc(OCc2ccon2)c1 (stereo not given) | -5.28% |
| CC(=O)NC1CCN(C(=O)Nc2ccc(SC(F)F)cc2)CC1 | -6.91% |

| SMILES | cytotoxicity at 10 µM |
| --- | --- |
| CC(C)n1nccc1NC(=O)NCCc1nc2ccc(F)cc2n1C | -7.85% |
| O=C(c1nc(N2CCCC2)ncc1Cl)N1CCN(Cc2ccsc2)CC1 | -56% |
| COc1ccccc1NC(=O)CC(C)NCCc1sc(C)nc1C (stereo not given) | 4.82% |
| Cc1nc(-c2nnc[nH]2)sc1C(=O)N1CCCC1c1ccsc1 (stereo not given) | -3.34% |
| CCn1c(C)cc(C(=O)N2CCC(NC(=O)c3ccc(C)o3)CC2)c1C | -7.45% |
| CC(c1ccco1)N(C(=O)NCc1ccon1)C1CC1 (stereo not given) | 0.805% |
| CCn1ccnc1CN1CCCC1C(=O)Nc1nccs1 (stereo not given) | -6.7% |
| CCNC(=O)NC(=O)C(C)N(C)CCOc1ccccc1C (stereo not given) | 3.45% |
| O=C(c1ccccc1)C1CCN(c2cncc(-n3cccn3)n2)CC1 | 0.935% |
| O=C(CN1C(=O)c2ccccc2CS1(=O)=O)c1ccccc1 | 15.3% |
| Cc1cccc(NC(=O)C2CCCN2C(=O)c2ccco2)c1C (stereo not given) | -2.59% |
| CC(C)(C)n1ncc2c1CCCC2NCc1ccc2ncccc2c1 (stereo not given) | 7.74% |
| Cc1ccc(CN(C)C(=O)CN2CCCCC2Cn2cncn2)cc1 (stereo not given) | 17.7% |
| COc1ccc(CN(C)C(=O)Cc2c(C)nn(C)c2C)cc1F | 17% |
| CCS(=O)(=O)CCN1CCC(N(C)Cc2ncc(C)o2)C1 (stereo not given) | 1.75% |
| CS(=O)(=O)NCCCNc1ccc(C(F)(F)F)cc1C#N | -2.18% |
| CCCNC(=O)CCNC(=O)N1CCc2c(F)ccc(F)c2C1 | -9.91% |
| Cn1nc2c(cc1=O)CN(CCOc1ccccc1C#N)CC2 | 18% |
| CC(C)(C)n1cc(CNc2ccc(CNS(C)(=O)=O)cc2)cn1 | 16.1% |
| O=C(NCC1CCN(CCc2ccccc2)C1)c1cc(Cl)c[nH]1 (stereo not given) | 10% |
| CCN1CCN(c2ccccc2NC(=O)N(C)C2CCSC2)CC1 (stereo not given) | -56.7% |
| Cc1c(C(=O)NCCC(=O)N2CCCC2)cccc1-c1ccccn1 | 1.39% |

| SMILES | cytotoxicity at 10 µM |
| --- | --- |
| NC(=O)c1cc(C2CCCN(CCc3ccc4c(c3)CCO4)C2)n[nH]1 (stereo not given) | -1.92% |
| Cc1nn(C)c(C)c1C1CCCN1Cc1cn2ccsc2n1 (stereo not given) | -51.6% |
| O=C(NCc1ccc(Cl)s1)c1ccc(N2CCOC2=O)cc1 | 21.1% |
| COc1c(C)cnc(CN(C)C2CCCCC2)c1C | 20.5% |
| N#Cc1cc(Cn2cnc(C3CCC3)cc2=O)ccc1F | -0.908% |
| CC(C)NC(=O)CNC(=O)C12CCC(=O)N1c1cc(Cl)ccc1S2 (stereo not given) | 11.7% |
| O=C(NS(=O)(=O)Cc1ccon1)c1ccsc1 | -14.2% |
| COCCCNC(=O)C(C)(C)N(C)C1CCCC1 | -51.3% |
| c1ccc(-c2cc(CN3CCC(c4ccn[nH]4)CC3)on2)cc1 | 7.98% |
| Clc1ccc2oc(C3CCN(Cc4cccnc4)CC3)nc2c1 | 9.82% |
| O=C(C1CCOCC1)N1CCC2(CC1)CN(c1ccsc1)C(=O)CO2 | -63.4% |
| c1csc(CN2CC[C@H]3O[C@@H](COCC4CC4)CC[C@H]32)c1 | -74.8% |
| COCCN1CCn2cc(CN(C)Cc3ccco3)nc2C1 | -74.9% |
| c1cnc(N2CCOCC3(CCCN(c4nncs4)C3)C2)cn1 (stereo not given) | 3.92% |
| CC(C)(O)CCc1ccc(C(=O)N2Cc3cnn(CCO)c3C2)cc1 | 2.69% |
| Cc1nc(CN2CCCC(CCc3ccccc3C(F)(F)F)C2)co1 (stereo not given) | 0.663% |
| O=C(CN1CCOc2ccccc2C1)N1Cc2cnn(CCO)c2C1 | -3.24% |
| CN1CCC(N(C)CCC(=O)N2CCC(CCc3ccccc3)CC2)C1 (stereo not given) | -5.87% |
| COc1ccc(OC2CCN(C(=O)c3ccc(C(C)=O)s3)CC2)cc1 | 3.58% |
| Cc1ccsc1-c1cccc(-c2ccn(CC3CCNC3)n2)c1 (stereo not given) | -0.288% |
| CCNc1ccnc(NC2CCN(S(C)(=O)=O)CC2)n1 | -5.16% |
| CC(=O)N1CCN(C(=O)Nc2ccccc2Cl)[C@H]2CS(=O)(=O)C[C@H]21 | -0.166% |

| SMILES | cytotoxicity at 10 µM |
| --- | --- |
| Cc1nn(C)c2nc(N(C)CC3CCN(CC(C)C)C3)sc12 (stereo not given) | -8.13% |
| CCCc1ccc(C(C)Nc2ncnc3c2CCNC3)cc1 (stereo not given) | 28.1% |
| CC1CCCN1Cc1cccc(C(=O)Nc2ccc3[nH]c(=O)oc3c2)c1 (stereo not given) | -13.4% |
| CCNC(=O)c1cn2cc(-c3ccccc3Cl)n(CC3CC3)c(=O)c2n1 | 4.63% |
| COc1nc2ccn(CCc3cnccn3)c(=O)c2cc1C#N | 54.1% |
| COCc1noc(Cn2c(=O)[nH]c3ccccc32)n1 | 4.84% |
| Cc1csc(N2CCCN(C3Cc4ccccc4C3)CC2)n1 | 10.3% |
| CC(C)c1cc(NC2CCN(C(=O)N3CCCC3)CC2)ncn1 | 10.2% |
| CN(C)C(=O)c1cc2c(s1)CCN(C(=O)CCCN1CCCCC1)C2 | -41.4% |
| O=C1CC2(CCN(Cc3ccoc3)CC2)CN1Cc1cc(F)cc(F)c1 | 12.2% |
| Cc1ccccc1OCC1CCCN(c2cc(N)nc(N)n2)C1 (stereo not given) | 29% |
| CSc1nnc(CC2CCN(C(=O)COc3cccnc3)CC2)n1C | -45.9% |
| COc1coc(CN2CCCC(CCc3ccc(F)cc3)C2)cc1=O (stereo not given) | 2.16% |
| CNC(=O)[C@@H]1C[C@@H](N)CN1c1nnc(-c2ccccc2)s1 | -36% |
| O=C1CC(c2ccsc2)c2snc(C(=O)O)c2N1 (stereo not given) | -0.772% |
| Cc1ccc2c(c1)SCC(=O)N2CC(=O)N1CCC[C@H]1c1nc(C)no1 | 7.95% |
| O=C(c1ccnc(N2CCOC(c3ccc(Cl)cc3)C2)c1)N1CCCC1 (stereo not given) | -1.8% |
| c1ccc2sc(N3CCCN(c4ncnc5c4CCNC5)CC3)nc2c1 | 31.2% |
| CN(Cc1cccc(O)c1)CC1CCCN(CCc2ccc(Cl)cc2)C1 (stereo not given) | 6.22% |
| Clc1ccccc1CCN1CCN(c2ccc3nncn3n2)CC1 | 1.78% |
| Cc1csc(N2CCN(CC(=O)Nc3ccncc3)CC2C)n1 (stereo not given) | 29.3% |
| CSCCc1ccc(NC(=O)NCc2ccnc(N(C)C)c2)cc1 | 0.661% |

| SMILES | cytotoxicity at 10 µM |
| --- | --- |
| Cc1ncsc1C(=O)NCc1ccnc(OCC(F)(F)F)c1 | -1.37% |
| C1CN(Cc2noc(C3CC3)n2)CCN(Cc2nnc(C3CC3)o2)C1 | -10.9% |
| CN(C)CC1CN(Cc2coc(-c3ccc(Cl)cc3)n2)CCO1 (stereo not given) | 0.35% |
| c1ccc(-c2noc(CN3CCc4cncnc4C3)n2)nc1 | -2.97% |
| CSc1sc(NC(=O)Cc2c(C)nc(C)[nH]c2=O)nc1C | -1.29% |
| CC(C)c1cc(NC(=O)CN2CCC(N3CCCCC3)CC2)on1 | -9.68% |
| O=C(NCCC(=O)N1CCCc2ccccc21)c1c(O)cc(F)cc1F | 1.35% |
| CCCC(=O)N(CCCN1CCOCC1)c1nc2c(Cl)cccc2s1 | -12.8% |
| CC(C)Nc1nc(-c2ccccc2)nc2c1CCN(C(=O)C1CC1)CC2 | -108% |
| Cc1cnc(N2CCC3(CC2)CC3CN(C)Cc2cccnc2)nc1 (stereo not given) | -0.37% |
| CN(Cc1ccncc1)C1COC2(CCN(Cc3nccn3C)CC2)C1 (stereo not given) | -98.7% |
| O=C(c1ccc[nH]1)N1CCn2cc(Cn3cccn3)nc2C1 | -81.9% |
| COc1ccc(CN2CCC3(CCCN(c4ncc(F)cn4)C3)C2)cc1 (stereo not given) | 62.8% |
| CC(C)NC1CCc2c(ccc(=O)n2CCN2CCOCC2)C1 (stereo not given) | 7.64% |
| COc1ccc(C[C@H]2CN(c3cc(OC)ncn3)CC[C@H]2OC)cc1 | 54.5% |
| O=C([C@H]1COC[C@H]2CN(C3CCCC3)C[C@H]21)N1CCCO1 | 2.14% |
| CCCS(=O)(=O)N1CCC2(CC1)CC(N1CCCC1)c1ccccc12 (stereo not given) | -0.664% |
| c1ccc(O[C@H]2CO[C@@]3(CCN(Cc4ccc5c(c4)OCO5)C3)C2)nc1 | -76.4% |
| Cc1ccc(CN2Cc3nnn(C)c3C(COCC3CC3)C2)s1 (stereo not given) | 4.27% |
| N#Cc1ccc(N2CCC3(CC2)CC(N2CCOCC2)CO3)cc1 (stereo not given) | 19% |
| Fc1cccc(N2CCCC3(CN(Cc4cccnc4)CCO3)C2)c1 (stereo not given) | -78.2% |
| COc1ccc(CN2C[C@H]3CC[C@@H](C2)N(Cc2snnc2C)C3)cc1 | -21.7% |
